Data reported in ChEMBL document CHEMBL1142796 (Bioorg Med Chem Lett, 2005).
pEC50, pKi: −log10 of the molar value.

Experiments:
[1] = target: T1, Neuronal acetylcholine receptor; alpha4/beta2 (Rattus norvegicus, UniProt P09483+P12390); experiment: Inhibition of [3H]nicotine binding to alpha4-beta2 nicotinic acetylcholine receptor of rat brain membrane
[2] = target: Neuronal acetylcholine receptor subunit alpha-7 (Rattus norvegicus) (UniProt Q05941); experiment: Maximal response against rat alpha-7 nicotinic acetylcholine receptor
Procedure, shortened: (§1)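 Rat α7 expressed in Xenopus oocytes, two-electrode voltage clamp at −60 mV, perfused at 2 ml/min. Controls were 300 μM ACh applied for 12 s with 181 s washout, given as two controls, then drug, then a control. Net-charge responses were normalized to the preceding ACh control and rescaled to the ACh maximum.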

[3] = target: T2, Neuronal acetylcholine receptor subunit alpha-7 (Rattus norvegicus, UniProt Q05941); experiment: Inhibition of [3H]MLA binding to rat alpha7 nicotinic acetylcholine receptor
[4] = target: T2, Neuronal acetylcholine receptor subunit alpha-7; experiment: Effective concentration against rat alpha-7 nicotinic acetylcholine receptor
Procedure, shortened: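 Rat α7 expressed in Xenopus oocytes, two-electrode voltage clamp at −60 mV, perfused at 2 ml/min. Net-charge responses were normalized to the preceding ACh control and rescaled to the ACh maximum.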

[5] = target: T2, Neuronal acetylcholine receptor subunit alpha-7; experiment: Effective concentration against rat alpha7 nicotinic acetylcholine receptor; procedure, shortened: as §1
[6] = target: Neuronal acetylcholine receptor; alpha3/beta4 (Rattus norvegicus) (UniProt P04757+P12392); experiment: Maximal response against rat alpha3-beta4 nicotinic acetylcholine receptor; type: protein-complex assay
Procedure, shortened: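 Rat α3β4 expressed in Xenopus oocytes, two-electrode voltage clamp at −60 mV, perfused at 4 ml/min. Controls were 100 μM ACh applied for 8 s with 241 s washout, given as two controls, then drug, then a control. Peak current was normalized to the preceding ACh control and rescaled to the ACh maximum.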

[7] = target: T2, Neuronal acetylcholine receptor subunit alpha-7; experiment: Inhibition of [3H]-MLA binding to alpha-7 nicotinic acetylcholine receptor of rat brain membrane
[8] = target: Neuronal acetylcholine receptor; alpha4/beta2 (Rattus norvegicus) (UniProt P09483+P12390); experiment: Maximal response against rat alpha4-beta2 nicotinic acetylcholine receptor; type: protein-complex assay
Procedure, shortened: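 Rat α4β2 expressed in Xenopus oocytes, two-electrode voltage clamp at −60 mV, perfused at 4 ml/min. Controls were 10 μM ACh applied for 8 s with 241 s washout, given as two controls, then drug, then a control. Peak current was normalized to the preceding ACh control and rescaled to the ACh maximum.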

[9] = target: Neuronal acetylcholine receptor; alpha3/beta4 (Rattus norvegicus, UniProt P04757+P12392); experiment: Effective concentration against rat alpha3-beta4 nicotinic acetylcholine receptor; type: protein-complex assay
Procedure, shortened: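 Rat α3β4 expressed in Xenopus oocytes, two-electrode voltage clamp at −60 mV, perfused at 4 ml/min. Peak current was normalized to the preceding ACh control and rescaled to the ACh maximum.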

[10] = target: T1, Neuronal acetylcholine receptor; alpha4/beta2; experiment: Effective concentration against rat alpha4-beta2 nicotinic acetylcholine receptor; type: protein-complex assay
Procedure, shortened: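 Rat α4β2 expressed in Xenopus oocytes, two-electrode voltage clamp at −60 mV, perfused at 4 ml/min. Peak current was normalized to the preceding ACh control and rescaled to the ACh maximum.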

T1 sequence (P09483 whole entry): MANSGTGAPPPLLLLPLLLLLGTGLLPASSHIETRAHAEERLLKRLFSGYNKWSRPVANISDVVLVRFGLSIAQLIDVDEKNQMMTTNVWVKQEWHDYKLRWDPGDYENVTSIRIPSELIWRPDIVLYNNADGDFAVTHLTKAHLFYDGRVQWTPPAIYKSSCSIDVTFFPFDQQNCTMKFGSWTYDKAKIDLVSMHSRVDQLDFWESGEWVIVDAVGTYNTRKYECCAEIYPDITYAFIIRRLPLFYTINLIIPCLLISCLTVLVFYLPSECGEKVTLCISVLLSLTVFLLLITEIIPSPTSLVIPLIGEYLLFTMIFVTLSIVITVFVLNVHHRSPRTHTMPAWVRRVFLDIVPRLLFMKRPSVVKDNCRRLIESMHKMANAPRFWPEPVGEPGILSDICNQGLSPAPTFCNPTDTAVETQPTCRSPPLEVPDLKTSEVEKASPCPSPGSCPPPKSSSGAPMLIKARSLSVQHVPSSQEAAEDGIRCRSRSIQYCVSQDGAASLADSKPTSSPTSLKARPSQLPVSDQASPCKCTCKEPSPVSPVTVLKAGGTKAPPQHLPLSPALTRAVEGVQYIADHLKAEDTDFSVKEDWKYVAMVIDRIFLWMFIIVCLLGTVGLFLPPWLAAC
T1 sequence (P12390 whole entry): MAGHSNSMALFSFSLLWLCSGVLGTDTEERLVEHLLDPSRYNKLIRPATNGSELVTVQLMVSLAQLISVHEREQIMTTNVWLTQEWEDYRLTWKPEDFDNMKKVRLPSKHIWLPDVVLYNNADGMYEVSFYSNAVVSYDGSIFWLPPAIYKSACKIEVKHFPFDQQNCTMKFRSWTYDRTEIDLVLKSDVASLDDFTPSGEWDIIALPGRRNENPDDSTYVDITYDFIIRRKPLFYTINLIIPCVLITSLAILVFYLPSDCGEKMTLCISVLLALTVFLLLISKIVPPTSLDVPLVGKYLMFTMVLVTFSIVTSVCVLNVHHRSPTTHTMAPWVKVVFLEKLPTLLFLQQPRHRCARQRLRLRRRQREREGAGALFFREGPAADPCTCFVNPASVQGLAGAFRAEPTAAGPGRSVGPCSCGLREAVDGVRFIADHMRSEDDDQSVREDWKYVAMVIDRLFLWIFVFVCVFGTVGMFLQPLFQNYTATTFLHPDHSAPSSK
Neuronal acetylcholine receptor subunit alpha-7 (Rattus norvegicus), sequence (Q05941 whole entry, the tested form may be a part): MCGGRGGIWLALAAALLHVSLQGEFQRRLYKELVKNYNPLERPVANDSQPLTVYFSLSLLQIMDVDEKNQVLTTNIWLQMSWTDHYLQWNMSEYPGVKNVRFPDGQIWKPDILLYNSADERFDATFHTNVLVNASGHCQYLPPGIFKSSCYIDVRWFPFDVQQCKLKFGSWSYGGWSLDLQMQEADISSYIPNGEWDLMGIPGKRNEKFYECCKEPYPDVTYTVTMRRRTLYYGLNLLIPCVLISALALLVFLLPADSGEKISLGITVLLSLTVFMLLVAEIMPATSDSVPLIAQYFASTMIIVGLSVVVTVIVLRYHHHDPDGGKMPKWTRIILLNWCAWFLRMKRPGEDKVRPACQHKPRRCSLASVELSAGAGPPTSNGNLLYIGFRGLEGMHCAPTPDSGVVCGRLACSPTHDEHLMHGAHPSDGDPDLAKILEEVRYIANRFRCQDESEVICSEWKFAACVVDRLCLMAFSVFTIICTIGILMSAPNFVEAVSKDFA
T2 sequence (Q05941 whole entry): as the sequence (Q05941 whole entry, the tested form may be a part) above
Neuronal acetylcholine receptor; alpha3/beta4, sequence (P04757 whole entry, the tested form may be a part): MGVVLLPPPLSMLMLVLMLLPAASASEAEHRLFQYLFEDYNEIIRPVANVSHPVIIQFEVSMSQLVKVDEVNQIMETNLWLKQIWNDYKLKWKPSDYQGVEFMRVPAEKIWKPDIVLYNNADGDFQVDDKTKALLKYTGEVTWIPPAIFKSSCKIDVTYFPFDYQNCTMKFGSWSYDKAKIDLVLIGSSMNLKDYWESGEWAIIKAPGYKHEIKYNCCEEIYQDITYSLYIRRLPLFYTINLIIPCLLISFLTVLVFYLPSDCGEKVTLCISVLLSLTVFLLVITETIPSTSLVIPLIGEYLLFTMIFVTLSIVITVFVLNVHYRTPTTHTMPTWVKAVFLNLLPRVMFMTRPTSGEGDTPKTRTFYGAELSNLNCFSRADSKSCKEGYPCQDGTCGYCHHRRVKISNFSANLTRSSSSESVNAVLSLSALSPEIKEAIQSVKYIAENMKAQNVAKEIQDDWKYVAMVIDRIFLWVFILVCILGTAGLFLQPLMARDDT
Neuronal acetylcholine receptor; alpha3/beta4, sequence (P12392 whole entry, the tested form may be a part): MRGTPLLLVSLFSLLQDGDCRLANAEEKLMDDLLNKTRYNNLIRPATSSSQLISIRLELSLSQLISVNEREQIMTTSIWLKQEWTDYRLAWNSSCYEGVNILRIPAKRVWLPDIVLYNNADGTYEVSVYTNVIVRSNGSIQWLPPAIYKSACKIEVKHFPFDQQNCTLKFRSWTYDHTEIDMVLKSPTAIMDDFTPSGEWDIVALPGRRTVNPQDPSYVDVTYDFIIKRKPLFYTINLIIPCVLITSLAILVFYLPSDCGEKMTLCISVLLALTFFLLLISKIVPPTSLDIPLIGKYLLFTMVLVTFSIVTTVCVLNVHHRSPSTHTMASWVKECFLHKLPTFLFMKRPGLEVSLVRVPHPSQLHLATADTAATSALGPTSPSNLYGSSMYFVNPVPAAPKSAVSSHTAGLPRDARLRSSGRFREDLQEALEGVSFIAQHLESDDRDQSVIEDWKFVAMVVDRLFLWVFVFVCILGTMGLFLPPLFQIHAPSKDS

Row | SMILES | pKi [1] | Imax [2] | pKi [3] | pEC50 [4] | pEC50 [5] | Imax [6] | pKi [7] | Imax [8] | pEC50 [9] | pEC50 [10]
1 | CN1CC[C@H]2CCc3ncccc3[C@H]21 | 4.91 |  |  |  |  |  |  |  |  | 
2 | CN1CC[C@@H]2CCc3cc[n+]([BH2-]C#N)cc3[C@@H]21 | 6.22 | 0.26 | 5.62 | 4.70 |  |  |  |  |  | 
3 | CN1CC[C@@H]2CCc3ccncc3[C@@H]21 | 6.40 | 0.11 |  |  | 4.36 |  |  |  |  | 
4 | CN1CCC[C@H]1c1ccc[n+]([BH2-]C#N)c1 | 7.39 | 0.15 |  | 4.68 |  | 0.06 | 4.82 | 0.05 | 4.55 | 3.82
5 | CN1CCC[C@H]1c1cccnc1 |  | 0.6 |  |  |  | 0.69 |  | 0.17 |  | 
